Laboratory results from ChEMBL document CHEMBL3351567, “Heterodimeric ent-kauranoids from Isodon tenuifolius” (J Nat Prod, 2014).

Experiments:
Assay type in all cases: functional, cell-based
A549 = experiment: Cytotoxicity against human A549 cells after 48 hrs by MTT assay; conditions: A549, 48 h
Procedure, shortened: (§1)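 Cells grown in RPMI-1640 or DMEM with 10% FBS, 37 °C, 5% CO2. Seeded at 1 × 10^5 cells/mL in 100 μL; adherent lines attached 12 h before dosing, suspension cells seeded at dosing. Compound at various concentrations in triplicate, 48 h. MTT (100 μg) added for 4 h, lysed with 20% SDS–50% DMF, OD 595 nm. IC50 by Reed–Muench method; cisplatin and paclitaxel as positive controls.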

SW480 = experiment: Cytotoxicity against human SW480 cells after 48 hrs by MTT assay; conditions: SW480, 48 h; procedure, shortened: as §1
SMMC-7721 = experiment: Cytotoxicity against human SMMC7721 cells after 48 hrs by MTT assay; conditions: SMMC-7721, 48 h; procedure, shortened: as §1
MCF7 = experiment: Cytotoxicity against human MCF7 cells after 48 hrs by MTT assay; conditions: MCF7, 48 h; procedure, shortened: as §1
[1] = Cytotoxicity against human HL60 cells after 48 hrs by MTT assay; conditions: HL-60, 48 h; procedure, shortened: as §1

Compound `COC[C@@]1(C[C@@H]2C(=O)[C@]34C[C@H]2C[C@H](OC(C)=O)[C@H]3[C@]2(C)[C@@H](OC(C)=O)C[C@H](O)C(C)(C)[C@H]2C(=O)[C@@H]4O)C(=O)[C@]23C[C@H]1C[C@H](OC(C)=O)[C@H]2[C@]1(C)[C@@H](OC(C)=O)C[C@H](O)C(C)(C)[C@H]1C(=O)[C@@H]3O` has an IC50 (A549) greater than 10 µM, an IC50 (SW480) greater than 10 µM and an IC50 (SMMC-7721) greater than 10 µM. It also gave an IC50 (MCF7) greater than 10 µM and an IC50 [1] greater than 10 µM.
`COC[C@@]1(C[C@@H]2C(=O)[C@]34C[C@H]2C[C@H](OC(C)=O)[C@H]3[C@@]2(C)[C@H](C(=O)[C@@H]4O)C(C)(C)[C@@H](O)C[C@@H]2O)C(=O)[C@]23C[C@H]1C[C@H](OC(C)=O)[C@H]2[C@]1(C)[C@@H](OC(C)=O)C[C@H](O)C(C)(C)[C@H]1C(=O)[C@@H]3O` showed an IC50 (A549) greater than 10 µM, an IC50 (SW480) greater than 10 µM and an IC50 (SMMC-7721) greater than 10 µM. For the same compound, the IC50 (MCF7) was greater than 10 µM and the IC50 [1] was greater than 10 µM.
In the case of `CC(=O)O[C@H]1C[C@@H]2C[C@@]3(C(=O)[C@]24CCC2=C(O4)[C@]45C[C@H]2C[C@H](OC(C)=O)[C@H]4[C@]2(C)[C@@H](OC(C)=O)C[C@H](O)C(C)(C)[C@H]2C(=O)[C@@H]5O)[C@@H]1[C@]1(C)[C@@H](OC(C)=O)C[C@H](O)C(C)(C)[C@H]1C(=O)[C@@H]3O`, the IC50 (A549) is reported as greater than 10 µM, the IC50 (SW480) is reported as greater than 10 µM and the IC50 (SMMC-7721) is reported as greater than 10 µM. It also gave an IC50 (MCF7) greater than 10 µM and an IC50 [1] greater than 10 µM.
Work on `CC(=O)O[C@H]1C[C@@H]2C[C@@]3(C4=C2CC[C@@]2(O4)C(=O)[C@]45C[C@H]2C[C@H](OC(C)=O)[C@H]4[C@]2(C)[C@@H](OC(C)=O)C[C@H](O)C(C)(C)[C@H]2C(=O)[C@@H]5OC(C)=O)[C@@H]1[C@]1(C)[C@@H](OC(C)=O)C[C@H](OC(C)=O)C(C)(C)[C@H]1C(=O)[C@@H]3O` yielded an IC50 (A549) greater than 10 µM, an IC50 (SW480) of 4 µM and an IC50 (SMMC-7721) of 9.9 µM. It also gave an IC50 (MCF7) of 4.2 µM and an IC50 [1] of 4.6 µM.
In the case of `CC(=O)O[C@H]1C[C@@H]2C[C@@]3(C(=O)[C@]24CCC2=C(O4)[C@@]45CC(=O)[C@@H]6C(C)(C)[C@@H](OC(C)=O)C[C@H](O)[C@@]6(C)[C@@H]4C(=O)C[C@@H]2C5)[C@@H]1[C@]1(C)[C@@H](OC(C)=O)C[C@H](O)C(C)(C)[C@H]1C(=O)[C@@H]3OC(C)=O`, the IC50 (A549) is reported as greater than 10 µM, the IC50 (SW480) is reported as greater than 10 µM and the IC50 (SMMC-7721) is reported as greater than 10 µM. It also gave an IC50 (MCF7) greater than 10 µM and an IC50 [1] greater than 10 µM.
`COC[C@@]1(C[C@@H]2C(=O)[C@]34C[C@H]2C[C@H](OC(C)=O)[C@H]3[C@]2(C)[C@@H](OC(C)=O)C[C@H](O)C(C)(C)[C@H]2C(=O)[C@@H]4O)C(=O)[C@]23C[C@H]1C[C@H](OC(C)=O)[C@H]2[C@]1(C)[C@@H](OC(C)=O)C[C@H](O)C(C)(C)[C@H]1C(=O)[C@H]3O` gave an IC50 (A549) greater than 10 µM, an IC50 (SW480) greater than 10 µM and an IC50 (SMMC-7721) greater than 10 µM. The IC50 (MCF7) was greater than 10 µM and the IC50 [1] was greater than 10 µM.
Compound `CC(=O)O[C@H]1C[C@@H]2C[C@@]3(C(=O)[C@]24CCC2=C(O4)[C@]45C[C@H]2C[C@H](OC(C)=O)[C@H]4[C@]2(C)[C@@H](OC(C)=O)C[C@H](O)C(C)(C)[C@H]2C(=O)[C@@H]5OC(C)=O)[C@@H]1[C@]1(C)[C@@H](OC(C)=O)C[C@H](OC(C)=O)C(C)(C)[C@H]1C(=O)[C@@H]3O` has an IC50 (A549) greater than 10 µM, an IC50 (SW480) greater than 10 µM and an IC50 (SMMC-7721) greater than 10 µM. The IC50 (MCF7) was greater than 10 µM and the IC50 [1] was greater than 10 µM.
For `CC(=O)O[C@H]1C[C@@H]2C[C@@]3(C(=O)[C@]24CCC2=C(O4)[C@]45C[C@H]2C[C@H](OC(C)=O)[C@H]4[C@]2(C)[C@@H](OC(C)=O)C[C@H](O)C(C)(C)[C@H]2[C@@H](O)[C@@H]5O)[C@@H]1[C@]1(C)[C@@H](OC(C)=O)C[C@H](O)C(C)(C)[C@H]1[C@@H](O)[C@@H]3O`, the IC50 (A549) was greater than 10 µM, the IC50 (SW480) was greater than 10 µM and the IC50 (SMMC-7721) was greater than 10 µM. It also gave an IC50 (MCF7) greater than 10 µM and an IC50 [1] greater than 10 µM.
For `CC(=O)O[C@H]1C(=O)[C@@]2(C)[C@H]([C@H](OC(=O)c3ccccc3)[C@]3(O)C[C@H](OC(=O)[C@H](O)[C@@H](NC(=O)c4ccccc4)c4ccccc4)C(C)=C1C3(C)C)[C@]1(OC(C)=O)CO[C@@H]1C[C@@H]2O` [PACLITAXEL], the IC50 (A549) was less than 0.008 µM, the IC50 (SMMC-7721) was less than 0.008 µM and the IC50 (MCF7) was less than 0.008 µM. It also gave an IC50 [1] of less than 0.008 µM.
In the case of `COC[C@@]1(C[C@@H]2C(=O)[C@]34C[C@H]2C[C@H](OC(C)=O)[C@H]3[C@]2(C)[C@@H](OC(C)=O)C[C@H](O)C(C)(C)[C@H]2C(=O)[C@@H]4O)C(=O)[C@]23C[C@H]1C[C@H](O)[C@H]2[C@@]1(C)[C@H](C(=O)[C@@H]3O)C(C)(C)[C@@H](O)C[C@@H]1O`, the IC50 (A549) is reported as greater than 10 µM, the IC50 (SW480) is reported as greater than 10 µM and the IC50 (SMMC-7721) is reported as greater than 10 µM. The IC50 (MCF7) was greater than 10 µM and the IC50 [1] was greater than 10 µM.
`CC(=O)O[C@H]1C[C@@H]2C[C@@]3(CC(=O)[C@@H]4C(C)(C)[C@@H](O)C[C@H](OC(C)=O)[C@@]4(C)[C@H]13)C(=O)[C@]21CC[C@@]12C(=O)[C@]13C[C@H]2C[C@H](OC(C)=O)[C@H]1[C@]1(C)[C@@H](OC(C)=O)C[C@H](O)C(C)(C)[C@H]1C(=O)[C@@H]3OC(C)=O` gave an IC50 (A549) greater than 10 µM, an IC50 (SW480) greater than 10 µM and an IC50 (SMMC-7721) greater than 10 µM. For the same compound, the IC50 (MCF7) was greater than 10 µM and the IC50 [1] was greater than 10 µM.
`CC(=O)O[C@H]1C[C@@H]2C[C@@]3(C(=O)[C@]24CC[C@@]42C(=O)[C@]45C[C@H]2C[C@H](OC(C)=O)[C@H]4[C@]2(C)[C@@H](OC(C)=O)C[C@H](O)C(C)(C)[C@H]2C(=O)[C@@H]5O)[C@@H]1[C@]1(C)[C@@H](OC(C)=O)C[C@H](OC(C)=O)C(C)(C)[C@H]1C(=O)[C@@H]3OC(C)=O` showed an IC50 (A549) greater than 10 µM, an IC50 (SW480) greater than 10 µM and an IC50 (SMMC-7721) greater than 10 µM. It also gave an IC50 (MCF7) greater than 10 µM and an IC50 [1] greater than 10 µM.
`CC(=O)O[C@H]1C[C@@H]2C[C@@]3(C(=O)[C@H]2C[C@]2(CO)C(=O)[C@]45C[C@H]2C[C@H](OC(C)=O)[C@H]4[C@]2(C)[C@@H](OC(C)=O)C[C@H](O)C(C)(C)[C@H]2C(=O)[C@@H]5O)[C@@H]1[C@]1(C)[C@@H](OC(C)=O)C[C@H](O)C(C)(C)[C@H]1C(=O)[C@@H]3O` gave an IC50 (A549) greater than 10 µM, an IC50 (SW480) greater than 10 µM and an IC50 (SMMC-7721) greater than 10 µM. The IC50 (MCF7) was greater than 10 µM and the IC50 [1] was greater than 10 µM.
